Experiment [1] has as its system Chorioallantoic membrane. Briefly: Antiangiogenic activity in chicken egg embryo assessed as inhibition of bFGF/VEGF-induced angiogenesis in chorioallantoic membrane after 3 days. Conditions: Gallus gallus. It is filed as functional. A digest of the protocol: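 Fertilized chick embryos were incubated at 37.5 °C for 3 days, removed from the shell, and kept 7 further days. Each compound was added to a collagen plug containing bFGF (10 ng/plug) plus VEGF (30 ng/plug) and placed on the CAM of 10-day embryos for 3 days. PBS was the negative control. Plugs were imaged and scored masked on a 0–3 angiogenesis scale, reported as mean ± SEM, and analysed by one-way ANOVA with Dunnett's test.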

Experiment [2] deals with MDA-MB-231. Briefly: Antimigratory activity in human MDA-MB-231 cells after 24 hrs using transwell system by light microscopy. The class given is functional, cell-based. Conditions: MDA-MB-231, 24 h. A digest of the protocol:
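Transwell chambers: 2.5×10^4 cells in serum-free, phenol red-free medium in the upper chamber, with DMEM + 5% FBS below as chemoattractant. Compounds at 10^-8, 10^-7, 10^-6 and 10^-5 M, with 0.1% DMSO vehicle, for 24 h. Membranes were scrubbed, formalin-fixed, methanol-permeabilized and stained with 0.1% crystal violet. Migrated cells were counted by light microscopy per 100× field as % of vehicle. IC50 is the concentration giving 50% migration inhibition.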

Experiment [3] has as its system HeLa (Homo sapiens). Description: Induction of disorganization of actin filaments in human HeLa cells assessed as decrease in F-actin staining intensity near cell membrane at 10^-6 M by phalloidin staining.
Experiment [4] deals with MDA-MB-231. Briefly: Antiinvasive activity in human MDA-MB-231 cells at 10 uM after 24 hrs by matrigel assay. Conditions: MDA-MB-231, 24 h. The class given is functional. A digest of the protocol:
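Cells serum-starved 24 h, trypsinized and resuspended in medium with DMSO or compound; 2.5×10^4 cells/well seeded on Matrigel-coated inserts. Bottom well held 10% FBS medium with DMSO or 10 μM compound. After 24 h, non-invaded cells were scrubbed off and invaded cells fixed (4% formaldehyde, 10 min, RT), stained with 0.04% crystal violet and counted at 100× in five random fields. Result is % invasion relative to DMSO.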

In experiment [5] the test system is MDA-MB-231. Description: Cytotoxicity against human MDA-MB-231 cells assessed as survival at 1 uM after 5 days. It is filed as functional. Particulars: MDA-MB-231, 120 h, read-out: Survival.
Experiment [6] relates to MDA-MB-231. Briefly: Antimigratory activity in human MDA-MB-231 cells over-expressed with fascin assessed as inhibition of cell migration at 10 uM after 24 hrs by Transwell assay.

pIC50: −log10 of the molar value. The source made the active and inactive calls. The calls are words filed in the database; no cut-off is given here.

The term inhibition denotes the relative decrease from the control value, in per cent. In general, pIC50 refers to −log10 of the IC50, conventionally taken in molar units. Read a high pIC50 as a small IC50. Regarding `CCCCCCn1c(-c2ccc(C)cc2C)cs/c1=N\C(=O)c1ccccc1`, the inhibition result in experiment [1] is “Active”. The compound further had a pIC50 in experiment [2] of 7.35. The outcome in experiment [3] was Active. Besides, in experiment [4], the inhibition at 10 µM was more than 50%. Moreover, in experiment [5], the viability at 1 µM turned out to be 90%. For the same compound, in experiment [6], the inhibition entry was “inactive”.
Consider `CCCCCCCCCCCCn1c(-c2ccc(C)cc2C)cs/c1=N\C(=O)c1ccccc1`, for which, in experiment [1], the inhibition result was “Active”. For the same compound, the negative-log IC50 (pIC50) in experiment [2] is 7.62. Further, the outcome in experiment [3] was Active. The same compound gave an inhibition at 10 µM in experiment [4] of more than 50%. Further, the viability at 1 µM in experiment [5] stood at 110%.

For the origin of these results see ChEMBL document CHEMBL3352186, “Modification and biological evaluation of thiazole derivatives as novel inhibitors of metastatic cancer cell migration and invasion” (J Med Chem, 2014).
